# Results: paper PMC7750258 (Progress in neuro-psychopharmacology & biological psychiatry, 2020)
# Where two headings read alike, the source gives them in different places.
# How the values were obtained:
# rats = conditions: ref Tseng and Craft (2001); cited from earlier work
# C57BL/6J mice = test: THC drug discrimination in mice; type: in vivo; conditions: for ED50 (± SEM), THC drug discrimination: compound alone, i.p. 30 min pre-session; for substitution for the THC training dose: mice of both sexes
# ICR mice [1] = test: Cannabinoid tetrad: locomotor activity; type: in vivo; conditions: female and male ICR mice, i.p., 10 min session 30 min after injection
# ICR mice [2] = test: Cannabinoid tetrad: ring immobility; type: in vivo; conditions: for effect on ring immobility: ICR mice of both sexes; for Ring Immobility ED50 (± SEM): i.p., n=6, maximal effect 100% immobility
# In short: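 Drug-naïve adult ICR mice, males and females (n=6 per sex per dose), were dosed with vehicle or test compound. At 50 min post-injection each mouse was placed on an elevated ring. Time spent immobile over 5 min was divided by 300 s and multiplied by 100 to give percent immobility.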
# ICR mice [3] = test: Cannabinoid tetrad: rectal temperature; type: in vivo; conditions: for effect on body temperature: ICR mice of both sexes; for Body Temperature ED50 (± SEM): i.p., n=6, maximal effect −6°C
# In short: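 Adult drug-naïve ICR mice of both sexes (n=6 per sex per dose) received vehicle or test compound. Baseline rectal temperature was taken before injection. Temperature was re-measured immediately after a 10 min locomotor session that began 30 min post-injection. […] It came from least-squares linear regression on the linear part of the dose-effect curve against log10 dose.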
# CB1 receptor [4] = molecular target: T1, CB1 receptor (Mus musculus, UniProt P47746); test: [3H]CP55,940 displacement binding in mouse cerebellar membranes; parameters: species or system ICR mice; conditions: read-out: CB1 Binding Affinity (Ki in nM), cerebellum, N = 4 / value
# [5] = ref Huestis, 2007; Mazur et al., 2009; cited from earlier work
# CB1 receptor [6] = molecular target: T1, CB1 receptor; test: Agonist-stimulated [35S]GTPγS binding in mouse cerebellar membranes; type: biochemical, ICR mice; conditions: mouse cerebellum, both sexes
# Sprague-Dawley rats = test: THC drug discrimination in rats; type: in vivo
# CB1 receptor [7] = molecular target: CB1 receptor (Rattus norvegicus, UniProt P20272); test: Agonist-stimulated [35S]GTPγS binding in rat cerebellar membranes; type: biochemical, Sprague-Dawley rats; conditions: rat cerebellum, both sexes
# CB1 receptor (Rattus norvegicus, UniProt P20272), sequence (P20272 whole entry): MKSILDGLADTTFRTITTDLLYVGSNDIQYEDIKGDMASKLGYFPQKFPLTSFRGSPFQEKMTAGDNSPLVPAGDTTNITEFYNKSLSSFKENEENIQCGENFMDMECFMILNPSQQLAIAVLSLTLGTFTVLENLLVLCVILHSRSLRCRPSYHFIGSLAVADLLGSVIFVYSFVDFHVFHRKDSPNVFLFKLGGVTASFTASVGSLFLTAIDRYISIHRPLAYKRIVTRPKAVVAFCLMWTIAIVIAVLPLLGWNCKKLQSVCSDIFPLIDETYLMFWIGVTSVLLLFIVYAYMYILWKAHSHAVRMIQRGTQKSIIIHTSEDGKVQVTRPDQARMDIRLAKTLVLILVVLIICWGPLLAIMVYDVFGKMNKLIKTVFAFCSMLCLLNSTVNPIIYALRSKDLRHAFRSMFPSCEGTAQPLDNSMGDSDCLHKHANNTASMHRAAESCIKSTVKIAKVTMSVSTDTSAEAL
# T1 sequence (P47746 whole entry): as the sequence (P20272 whole entry) above, with E95D counted along it
compound,measurement,setting,value
11-OH-Δ^9-tetrahydrocannabinol [11-OH-THC],potency in female vs male rats,rats,about twice as potent in female than male rats
same,greater potency than THC in THC drug discrimination,"C57BL/6J mice; C57Bl/6J mice, range across sexes",7- to 9 fold
same,more potent than THC in THC drug discrimination,C57BL/6J mice; female mice,7 fold
same,response rate compared to vehicle,"C57BL/6J mice; female mice, subset n=8",but not in females
same,"ED50 (± SEM), THC drug discrimination","C57BL/6J mice; female mice, subset n=8",0.28 mg/kg
same,more potent than THC in THC drug discrimination,C57BL/6J mice; male mice,9 fold
same,response rate compared to vehicle,"C57BL/6J mice; male mice, subset n=8",significantly decreased by 3 mg/kg 11-OH-THC
same,"ED50 (± SEM), THC drug discrimination","C57BL/6J mice; male mice, subset n=8",0.24 mg/kg
same,substitution for the THC training dose,C57BL/6J mice,dose-dependently substituted for THC
same,effect on locomotor activity,ICR mice [1],Neither drug significantly decreased locomotor activity
same,effect on ring immobility,ICR mice [2],clear and significant dose-dependent increases in ring immobility
same,"greater potency than THC, catalepsy","ICR mice [2]; ICR mice, range across sexes",7- to 15 fold
same,Ring Immobility ED50 (± SEM),ICR mice [2]; female ICR mice,0.16 (out of range)
same,Ring Immobility ED50 (± SEM),ICR mice [2]; male ICR mice,0.57 (0.07–4.57)
same,effect on body temperature,ICR mice [3],decreases in body temperature
same,"greater potency than THC, hypothermia","ICR mice [3]; ICR mice, range across sexes",7- to 31 fold
same,Body Temperature ED50 (± SEM),ICR mice [3]; female ICR mice,0.19 (0.006–6.1)
same,Body Temperature ED50 (± SEM),ICR mice [3]; male ICR mice,0.70 (0.22–2.26)
"CCCCCCC(C)(C)c1ccc([C@@H]2C[C@H](O)CC[C@H]2CCCO)c(O)c1 [CP55,940]",Ki,CB1 receptor [4]; female mice,0.48 nM
same,Ki,CB1 receptor [4]; male mice,0.56 nM
"CCCCCc1cc(O)c2c(c1)OC(C)(C)[C@@H]1CCC(C(=O)O)=C[C@@H]21 [THC-COOH, 11-nor-9-carboxy-Δ^9-tetrahydrocannabinol]",cannabimimetic effects,[5],lacks cannabimimetic effects
"Cc1c(C(=O)NN2CCCCC2)nn(-c2ccc(Cl)cc2Cl)c1-c1ccc(Cl)cc1 [rimonabant, 5-(4-chlorophenyl)-1-(2,4-dichlorophenyl)-4-methyl-N-(piperidin-1-yl)-1H-pyrazole-3-carboxamide]",rightward shift of THC dose-effect curve,"C57BL/6J mice; 1 mg/kg antagonist i.p. 10 min before THC, both sexes",~ 7 fold
same,effect of antagonist on substitution by 1 mg/kg 11-OH-THC,"C57BL/6J mice; 1 mg/kg rimonabant or 3 mg/kg SR144528 i.p. 10 min prior, n=8/sex",blocked maximal substitution produced by 1 mg/kg 11-OH-THC
same,response rate compared to vehicle,"C57BL/6J mice; male mice, subset n=8",significantly suppressed compared to vehicle alone treatment
"CCCCCc1cc(O)c2c(c1)OC(C)(C)[C@@H]1CCC(C)=C[C@@H]21 [THC, Δ^9-tetrahydrocanabinol]",functional character in [35S]GTPγS assay,CB1 receptor [6],partial agonists
same,more potent in female than in male rats,Sprague-Dawley rats; THC drug discrimination,2.8 fold
same,substitution for the THC training dose,Sprague-Dawley rats; rats of both sexes,dose-dependently substituted for the 1.7 mg/kg training dose in both sexes
same,response rate compared to vehicle,"Sprague-Dawley rats; rats, both sexes",3 mg/kg THC significantly decreased overall responding across both sexes
same,response rate compared to vehicle,"C57BL/6J mice; all mice (15 female, 20 male), first and second THC dose-effect curves",significantly increased overall responding across both sexes at doses of 3 and 5.6 mg/kg during the first test and over a dose range of 3–10 mg/kg during the second test
same,response rate compared to vehicle,"C57BL/6J mice; female mice, subset n=8",but not in females
same,response rate compared to vehicle,"C57BL/6J mice; male mice, subset n=8",significantly decreased by 30 mg/kg THC
same,substitution for the THC training dose,C57BL/6J mice,dose-dependently substituted for the 5.6 mg/kg training dose
same,effect on locomotor activity,ICR mice [1],Neither drug significantly decreased locomotor activity
same,effect on ring immobility,ICR mice [2],clear and significant dose-dependent increases in ring immobility
same,effect on body temperature,ICR mice [3],decreases in body temperature
same,functional character in [35S]GTPγS assay,CB1 receptor [7],partial agonists
